Hits are enriched below; roughly 2.2% of the tested compounds scored in any of these assays.
PglD DTNB: blocks C. jejuni PglD acetyltransferase activity; purified PglD enzyme, DTNB colorimetric CoA detection; inhibition, % at 12.5 µM; actives 0.098% (n = 360,000); AID 602405; in the data active = inhibition above about 16%, passing the limit was not always enough
Ecoli rRNA inh: inhibitors of bacterial rRNA selective over humanized ribosomes. GFP signal change (wild-type ribosome), % (test concentration not listed). actives 1.6% (n = 350,000). E. coli WT GFP vs humanized-ribosome RFP mutants, fluorescence, 24 h; hits give low values; DMSO median 0, no signal -100. AID 720706;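 active = significant combined selectivity score with lowered wild-type GFP, culture density cut under 30%, mutant RFP and density less affected; inactive = any of these conditions unmet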
Cneo AK release: Cryptococcus neoformans lysis via adenylate kinase release; lysis activity, % at 15 µM; actives 0.2% (n = 360,000); C. neoformans lysis, adenylate kinase release luminescence, 4 h; normalised: neutral wells 0, clomiphene wells 100;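 active = mean lysis activity across replicates of at least 80%, whatever share of replicates individually reach that level; inactive = mean lysis activity below 80%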
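Test system: log-phase Cryptococcus neoformans yeast cells. Input: 5 × 10^6 yeast cells/mL. Medium: fresh YPD growth medium. Doses: single dose. Incubation: static 4 h at 37 °C with compound, 1 h detection. Measured by: luminescent adenylate kinase detection reagent. Read-out: signal increase indicating cell lysis. Benchmarks: Clomiphene.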
SUMO Mot1 rescue: blocks SUMOylation pathway, rescuing yeast Mot1-301 growth | S. cerevisiae Mot1-301 growth rescue, ATP luminescence, 38.5C; percent above DMSO median, 100 means doubled | growth rescue, % at 18.8 µM | AID 2716 | actives 1% (n = 320,000);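 active = every valid replicate shows activation above 250% relative to neutral control wells; inactive = the rest, any valid replicate at or below 250%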;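 also: OY570 slx delta 5 strain wells were the positive control but not used for scaling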
CR mimetic SO: caloric restriction mimetics inhibiting age-related superoxide in yeast; S. cerevisiae aged cells, superoxide DHE fluorescence; hits give low values; superoxide response (% of plate mean), % at 10 µM; actives 0.18% (n = 330,000);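 active = superoxide response under a set limit, about three screen SD below normal, cut at about 65% in these data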;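 also: yeast aged for seven days with compound at 30 °C before DHE staining; 100% = average MFI of all compound-treated wells on the plate with controls excluded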
* hit, by the source's call; . = no result given; ! = not active in a repeat.

SMILES	PglD DTNB	Ecoli rRNA inh	Cneo AK release	SUMO Mot1 rescue	CR mimetic SO
COC(=O)/C(=C\c1ccc(O)cc1)c1nc2ccccc2[nH]1	.	13	.	-22	102
Cc1noc(C)c1NC(=O)Nc1ccc2c(c1)C(=O)N([C@H](C)CO)C[C@@H](C)[C@H](CN(C)S(=O)(=O)c1ccc(F)cc1)OCCCC[C@H](C)O2	2	-2	-5	.	.
O=C(C[C@H]1C[C@H]2c3cc(NC(=O)c4cccnc4)ccc3O[C@H]2[C@H](CO)O1)NC1CCCC1	.	1	.	.	.
O=Cc1ccc2c(c1)CCN2Cc1ccccc1	2	-19*	0	-10	88
Nc1ccc2ccccc2c1N=Nc1ccccc1	7	-31*	1	.	.
O=C(C[C@H]1CC[C@@H]2[C@H](COC[C@@H](O)CN2Cc2ccc(F)cc2)O1)NCc1ccncn1	2	-4	0	.	.
CC(C)NC(=O)N(C)C[C@@H]1OCCCC[C@@H](C)Oc2ccc(NC(=O)c3ccccc3)cc2C(=O)N([C@H](C)CO)C[C@@H]1C	2	-2	111*	.	.
COc1cccc(C(=O)Nc2nc3ccccc3s2)c1	19	-30*	-16	20	109
O=C(CSc1ccc(Cl)cc1)N1N=CCC1c1ccccc1 (stereo not given)	.	-38	.	8	90
Cc1ccc(S(=O)(=O)N2C[C@H]3[C@H]4C(=O)N(c5ccccc5)C(=O)[C@H]4C[C@H](OC(=O)Nc4c(C)noc4C)[C@@]3(O)C2)cc1	-4	-2.8*	0	.	.
O=C(Nc1ccc(CN2CCOCC2)cc1)c1ccccc1F	-5	.	-3	50	84
FC(F)(F)c1cnc(N2CCCN(C(=S)Nc3ccccc3)CC2)c(Cl)c1	-8	-41*	16	22	92
COc1ccc(NC(=S)N2CCC(C(=O)c3ccc(Cl)cc3)CC2)cc1	11	4	0	.	.
COc1cccc(S(=O)(=O)Nc2ccc3c(c2)[C@H]2C[C@H](CC(=O)NCc4ccccc4F)O[C@@H](CO)[C@H]2O3)c1	0	2	95*	.	.
C[C@@H]1CN([C@@H](C)CO)C(=O)c2cc(NS(C)(=O)=O)ccc2O[C@@H](C)CCCCO[C@@H]1CN(C)C	0	1	0	.	.
CN(C)CCCNC(=O)C[C@@H]1CC[C@H]2[C@H](COc3ccc(NC(=O)c4ccccc4F)cc3C(=O)N2C)O1	1	6	-2	.	.
COc1cc(-c2nc3c4ccccc4nc(=S)n3[nH]2)cc(OC)c1OC	-7	1	0	-6	104
N#Cc1nc(-c2ccccc2F)oc1NCc1cccc2c1OCO2	0	-29*	1	6	90
Cc1ccc2ncnc(Nc3ccc(C)c(C)c3)c2c1	6	-27*	-1	-6	116
O=C(NN1C(=O)/C(=C/c2ccc(O)c([N+](=O)[O-])c2)SC1=S)c1ccccc1Cl	.	-22*	.	20	85
O=C(NNC(=O)c1cccc2ccccc12)c1ccc(Br)cc1	-3	-2	-1	.	.
CCC(C)[C@H](NC(=O)N1CCn2c1nc1ccccc12)C(=O)NCCc1ccc(OC)c(OC)c1 (stereo not given in full)	-2	-20*	1	-8	81
O=C(COc1ccc(C(=O)NCc2cccnc2)cc1)Nc1cccc(C(F)(F)F)c1	2	-23*	1	-18	92
COc1ccc(CN2C[C@H](C)[C@H](OC)CN(C)C(=O)c3cc(NC(=O)c4nc5ccccc5s4)ccc3OC[C@@H]2C)cc1	0	-2	1	.	.
COc1cc2c(cc1NC(=O)C(C)Sc1cccc[n+]1[O-])oc1ccccc12 (stereo not given)	.	-33*	.	17	118
SMILES	PglD DTNB	Ecoli rRNA inh	Cneo AK release	SUMO Mot1 rescue	CR mimetic SO
O=C(COc1ccccc1O)NCCN1CCOCC1	0	4	7	455	100
COc1ccc(S(=O)(=O)N[C@@H]2CC[C@@H](CC(=O)NCc3ccccc3F)O[C@H]2CO)cc1	0	0	7	.	.
Cc1cc(CNC(=S)Nc2ccc(Br)cc2Cl)nn1C	.	-47*	.	-10	85
CCCC(=O)N1CCC2(CC1)CN(C(=O)Nc1c(C)noc1C)[C@@H](CO)c1c2c2ccc(OC)cc2n1C	.	-4	.	.	.
O=C(C[C@@H]1C[C@@H]2c3cc(NC(=O)NC4CCCCC4)ccc3O[C@@H]2[C@@H](CO)O1)NCc1cccnc1	54*	8	9	.	.
CN1C(=O)N[C@@H]2c3ccccc3O[C@@]1(C)[C@@H]2COC(=O)c1ccccc1	1	.	96*	.	.
COC(=O)c1cccc(N(C(=O)c2cnccn2)C(C(=O)NCc2ccccc2)c2ccco2)c1 (stereo not given)	.	2	.	322*	119
COC(=O)c1scc(S(=O)(=O)C(C)C)c1N/N=C(\C#N)C(=O)c1ccc(Cl)cc1	.	-43*	.	-2	91
C/C(=N/NC(=O)c1ccc(-c2ccccc2)cc1)c1cccc(O)c1	2	-26*	2	35	89
C[C@@H]1CN([C@H](C)CO)C(=O)c2cc(NC(=O)Nc3cccc4ccccc34)ccc2O[C@@H]1CN(C)Cc1ccc(C(=O)Nc2ccccc2N)cc1	3	-2	2	.	.
